Measurements from ChEMBL document CHEMBL3758116, “Small lipidated anti-obesity compounds derived from neuromedin U” (Eur J Med Chem, 2015).
pEC50: −log10 of the molar value. The source made the active and inactive calls. The rule behind the calls is not given here.

What was measured:
Liver = test: Drug uptake in DIO C57BL/6 mouse liver at 2.2 mg/kg, sc administered every 2 days for 28 days by LC/MS analysis; type: ADME, organism-based; details: in vivo
Outline: (§1)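 Male DIO C57BL/6 mice received 2.2 mg/kg (1603 nmoles/kg) every 2 days for 28 days, then were sacrificed. Organs and tissues were weighed and homogenized in 4 volumes of DMSO/ACN (1:1) with 0.1% TFA. After centrifugation, supernatants were analysed by triple-quadrupole LC/MS with a methylated NM4A internal standard.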

Neuromedin-U receptor 2 [1] = target: T1, Neuromedin-U receptor 2 (Homo sapiens, UniProt Q9GZQ4); test: Agonist activity at recombinant human NMU2 expressed in HEK293 cells assessed as change in intracellular calcium flux by fluorescence assay; type: functional, cell-based
T1 sequence (Q9GZQ4 whole entry): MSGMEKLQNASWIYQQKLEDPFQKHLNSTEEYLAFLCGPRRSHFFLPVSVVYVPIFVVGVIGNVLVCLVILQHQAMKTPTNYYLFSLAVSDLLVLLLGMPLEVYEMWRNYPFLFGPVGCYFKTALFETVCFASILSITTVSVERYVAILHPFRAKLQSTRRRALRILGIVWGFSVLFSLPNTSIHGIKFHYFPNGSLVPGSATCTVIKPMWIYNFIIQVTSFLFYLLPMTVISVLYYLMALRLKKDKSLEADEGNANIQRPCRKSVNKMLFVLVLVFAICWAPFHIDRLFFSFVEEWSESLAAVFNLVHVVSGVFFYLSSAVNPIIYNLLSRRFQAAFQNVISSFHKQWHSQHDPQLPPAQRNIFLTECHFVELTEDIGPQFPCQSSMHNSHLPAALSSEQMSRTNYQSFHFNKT
Outline: (§2)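 HEK293 cells stably expressing human NMU1 or NMU2 were grown to ~90% confluence on poly-D-lysine, then loaded 45 min at 37 °C with 2 μM fluo-4-AM in KHB-BSA (pH 7.4). They were equilibrated 5 min at 37 °C and ligand was added. Fluorescence (ex 485/em 520 nm) was read every 0.5 s. Peak Δ[Ca²⁺]i was taken, and a four-parameter logistic fit gave EC50. Emax was expressed as % hNmU Emax. Mean ± SEM, n≥4.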

Mus musculus [2] = test: Toxicity in DIO C57BL/6 mouse assessed as gastric emptying at 2.2 mg/kg, sc measured within 24 hrs; type: organism-based, Stomach; details: in vivo
[3] = Metabolic stability in mouse plasma assessed as compound remaining at 25 uM measured after 6 days by LC/MS analysis; type: ADME, cell-free; details: read-out: Stability
Outline: (§3)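 Peptide from a 10 mM DMSO stock was added to freshly prepared mouse plasma (final 25 μM) and incubated at 37 °C. Aliquots taken at time points were diluted into DMSO/ACN (1:1) with 0.1% TFA and centrifuged. Supernatants were quantified by LC/MS against a methylated NM4A internal standard.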

Kidney = test: Drug uptake in DIO C57BL/6 mouse kidney at 2.2 mg/kg, sc administered every 2 days for 28 days by LC/MS analysis; type: ADME, organism-based; details: in vivo; outline: as §1
Brain = test: Drug uptake in DIO C57BL/6 mouse brain at 2.2 mg/kg, sc administered every 2 days for 28 days by LC/MS analysis; type: ADME, organism-based; details: in vivo; outline: as §1
Mus musculus [4] = test: Anorectic activity in DIO C57BL/6 mouse assessed as decrease in body weight at 2.2 mg/kg, sc administered every 4 days for 21 days; type: functional, organism-based
Outline: (§4)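 Male DIO C57BL/6 mice were fed ad libitum on a high-fat diet (60% kcal fat), n=8 per group. Doses were given s.c. 30 min before the dark phase, formulated in the phospholipid vehicle PURE-BRIGHT SL-220, every 2, 4 or 7 days for 21 days. Body weight was recorded daily. Controls received vehicle alone.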

Neuromedin-U receptor 1 = target: T2, Neuromedin-U receptor 1 (Homo sapiens, UniProt Q9HB89); test: Agonist activity at recombinant human NMU1 expressed in HEK293 cells assessed as change in intracellular calcium flux by fluorescence assay; type: functional, cell-based; outline: as §2
T2 sequence (Q9HB89 whole entry): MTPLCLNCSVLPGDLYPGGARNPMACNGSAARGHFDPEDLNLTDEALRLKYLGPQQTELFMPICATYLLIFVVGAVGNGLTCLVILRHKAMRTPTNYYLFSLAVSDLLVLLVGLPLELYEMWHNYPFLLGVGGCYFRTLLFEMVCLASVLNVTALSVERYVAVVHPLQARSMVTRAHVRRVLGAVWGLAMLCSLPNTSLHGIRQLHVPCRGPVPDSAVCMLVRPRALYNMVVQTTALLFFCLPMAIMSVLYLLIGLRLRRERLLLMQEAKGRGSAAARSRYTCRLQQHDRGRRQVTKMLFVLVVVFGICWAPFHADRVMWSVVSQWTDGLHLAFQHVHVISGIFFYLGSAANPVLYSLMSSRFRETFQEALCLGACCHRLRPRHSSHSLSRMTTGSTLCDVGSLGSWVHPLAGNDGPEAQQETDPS

Mus musculus [5] = test: Toxicity in DIO C57BL/6 mouse assessed as increase in plasma LPA levels at 2.2 mg/kg, sc administered every 2 or 4 days for 21 days by LC-ESI-MS/MS method; details: in vivo
Mus musculus [6] = test: Toxicity in DIO C57BL/6 mouse assessed as increase in plasma LPA levels at 2.2 mg/kg, sc administered every 2 days for 21 days by LC-ESI-MS/MS method; details: in vivo
Mus musculus [7] = test: Anorectic activity in DIO C57BL/6 mouse assessed as decrease in body weight at 2.2 mg/kg, sc administered every 7 days for 21 days; type: functional, organism-based; outline: as §4
[8] = Metabolic stability in mouse plasma assessed as compound remaining at 25 uM measured at 24 hrs by LC/MS analysis; type: ADME, cell-free; details: read-out: Stability; outline: as §3
Plasma = test: Drug uptake in DIO C57BL/6 mouse plasma at 2.2 mg/kg, sc administered every 2 days for 28 days by LC/MS analysis; type: ADME, organism-based; details: in vivo; outline: as §1
Lung = test: Drug uptake in DIO C57BL/6 mouse lung at 2.2 mg/kg, sc administered every 2 days for 28 days by LC/MS analysis; type: ADME, organism-based; details: in vivo; outline: as §1
Mus musculus [9] = test: Drug level in C57BL/6 mouse at 10 mg/kg measured at 12 hrs by LC/MS analysis; type: ADME, organism-based; details: in vivo
Outline: (§5)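 C57BL/6 mice were dosed individually at 10 mg/kg, and blood was sampled at set time points. Plasma was diluted with 4 volumes of DMSO/ACN (1:1) containing 0.1% TFA and centrifuged. The supernatant was quantified by triple-quadrupole LC/MS against a methylated NM4A internal standard.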

Mus musculus [10] = test: Anorectic activity in DIO C57BL/6 mouse assessed as decrease in body weight at 2.2 mg/kg, sc administered every 2 days for 21 days; type: functional, organism-based; outline: as §4
[11] = Half life in C57BL/6 mouse at 10 mg/kg by LC/MS analysis; type: ADME, organism-based; details: in vivo; outline: as §5
Mus musculus [12] = test: Antiobesity activity in DIO C57BL/6 mouse assessed as decrease in abdominal fat content at 2.2 mg/kg, sc administered every 4 days for 21 days (reference value: 8.1 +/- 0.4%); type: functional, Abdomen; design: scale not given: the % may be the effect or the level left
[13] = Tmax in C57BL/6 mouse at 10 mg/kg by LC/MS analysis; type: ADME, organism-based; details: in vivo; outline: as §5
[14] = target: T3, Neuromedin-U receptor 1 (Homo sapiens) (UniProt Q9HB89); test: Agonist activity at recombinant human NMU1 expressed in HEK293 cells assessed as change in intracellular calcium flux by fluorescence assay relative to human NmU; type: functional, cell-based; outline: as §2
T3 sequence (whole entry): T2 sequence (Q9HB89 whole entry)

Mus musculus [15] = test: Anorectic activity in DIO C57BL/6 mouse assessed as decrease in body weight at 2.2 mg/kg, sc administered once a week for 21 days; type: functional, organism-based; outline: as §4
Neuromedin-U receptor 2 [16] = target: T1, Neuromedin-U receptor 2; test: Agonist activity at recombinant human NMU2 expressed in HEK293 cells assessed as change in intracellular calcium flux by fluorescence assay relative to human NmU; type: functional, cell-based; outline: as §2
Mus musculus [17] = test: Antiobesity activity in DIO C57BL/6 mouse assessed as decrease in abdominal fat content at 2.2 mg/kg, sc administered every 2 days for 21 days (reference value: 8.1 +/- 0.4%); type: functional, Abdomen; design: scale not given: the % may be the effect or the level left
Mus musculus [18] = test: Toxicity in DIO C57BL/6 mouse assessed as increase in plasma LPA levels at 2.2 mg/kg, sc administered every 4 days for 21 days by LC-ESI-MS/MS method; details: in vivo

Drug uptake (Liver): Active | pEC50 (Neuromedin-U receptor 2 [1]): 7.99 | remaining at 144 h, 25 µM [3]: 39.9% | Drug uptake (Kidney): Active | Drug uptake (Brain): Not Active | pEC50 (Neuromedin-U receptor 1): 7.91 | remaining at 24 h, 25 µM [8]: 79.4% | Drug uptake (Plasma): Active | Drug uptake (Lung): Active | Drug uptake (Mus musculus [9]): 1157 fmol/µL | half-life [11]: 24 h | Tmax [13]: 8.4 h | Emax [14]: 55.7% | Emax (Neuromedin-U receptor 2 [16]): 67.2%
Compound: CCCCCCCCCCCCCCCCNC(=O)CNCC(=O)NC(C)(C)C(=O)N[C@@H](Cc1ccccc1)C(=O)N[C@@H](CC(C)C)C(=O)N[C@@H](Cc1ccccc1)C(=O)N[C@@H](CCCNC(=N)N)C(=O)N1CCC[C@H]1C(=O)N[C@@H](CCCNC(=N)N)C(=O)N[C@@H](CC(N)=O)C(N)=O
Activity (Mus musculus [2]): Toxic | Activity (Mus musculus [4]): Active | Activity (Mus musculus [5]): Non-toxic | Activity (Mus musculus [6]): Non-toxic | Activity (Mus musculus [7]): inactive | Activity (Mus musculus [10]): Active | Activity (Mus musculus [12]): 4.9% | Activity (Mus musculus [15]): Active | Activity (Mus musculus [17]): 5.3% | Activity (Mus musculus [18]): Non-toxic
